Test results from paper PMC3726261 (Cancer, 2012).

What was measured:
[1] = tested on: prostate-specific antigen levels; conditions: small percentage of prostate cancer patients; cited from earlier work
[2] = Pharmacokinetics: plasma R-150033 by LC-MS/MS after oral efatutazone; format: in vivo, human; conditions: 0.10 to 1.15 mg twice daily; single and multiple doses
Procedure, shortened: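 Adults with advanced solid malignancies took oral doses twice daily in 21-day cycles, in cohorts of 3 to 6 at 0.10–1.15 mg. Plasma was sampled at baseline and 0.5, 1, 2, 3, 4, 6 and 8–10 h after the first dose on day 1 of cycles 1 and 2. Active metabolite R-150033 was measured by validated LC-MS/MS. AUC, Cmax and Tmax were derived; accumulation was AUC0-tau/AUC0–12, and steady state was judged from trough levels.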

[3] = tested on: recurrent metastatic liposarcoma; conditions: patients with recurrent metastatic liposarcoma; cited from earlier work

## CN(CCOc1ccc(CC2SC(=O)NC2=O)cc1)c1ccccn1 (stereo not drawn) [rosiglitazone]
[1]
  Effect on prostate-specific antigen levels: either decreased or prolonged the stabilization of prostate-specific antigen levels

## Cc1cc(Oc2ccc3nc(COc4ccc(CC5SC(=O)NC5=O)cc4)n(C)c3c2)cc(C)c1N (stereo not drawn) [R-150033]
[2]
  Dose proportionality of exposure (AUC and Cmax): dose proportional

## CCc1ccc(CCOc2ccc(CC3SC(=O)NC3=O)cc2)nc1 (stereo not drawn) [pioglitazone]
[3]
  Disease stabilization: prolonged disease stabilization
